Calls of active or inactive are those of the source. The rule behind the calls is not given here.
Columns and labels:
HCT-116 [1] = assay: Induction of apoptosis in human HCT116 cells assessed as plasma membrane budding at 10 uM after 24 hrs by Hoechst 33342 staining based microscopic analysis; assay type: functional, cell-based
How it was run: (§1)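 HCT 116 cells were plated at 20,000 per dish 24 h before treatment, then given 10 μM compound or 1% (v/v) DMSO control for 24 h. They were fixed in 1.5% glutaraldehyde in PBS for 1 h, washed with PBS, stained with 5 μg/ml Hoechst 33342 and imaged by confocal microscopy.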

HCT-116 [2] = assay: Induction of apoptosis in human HCT116 cells assessed as intact plasma membranes at 10 uM after 24 hrs by Hoechst 33342 staining based microscopic analysis; assay type: functional, cell-based; how it was run: as §1
HCT-116 [3] = assay: Induction of apoptosis in human HCT116 cells assessed as chromatin condensation at 10 uM after 24 hrs by Hoechst 33342 staining based microscopic analysis; assay type: functional, cell-based; how it was run: as §1
HCT-116 [4] = assay: Induction of apoptosis in human HCT116 cells assessed as cell shrinkage and nuclear condensation at 10 uM after 24 hrs by Hoechst 33342 staining based microscopic analysis; assay type: functional; how it was run: as §1
HCT-116 [5] = assay: Cytotoxicity against human HCT116 cells assessed as growth inhibition after 72 hrs by CCK8 assay; assay type: functional, cell-based; conditions: HCT-116, 72 h
How it was run: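 HCT-116 cells seeded at 3000/well in DMEM with 10% FBS and left 24 h to adhere at 37°C in CO2. They were then exposed for 72 h to 1, 2, 5, 10, 20, 30 and 40 μM, with 1% DMSO and media-only controls. Readout was CCK-8 reduction, 1 h, absorbance at 450 nm. IC50 was taken from log concentration versus % survival curves; three experiments, quadruplicate points.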

HCT-116 [6] = assay: Cytotoxicity against human HCT116 cells assessed as growth inhibition at 40 uM after 72 hrs by CCK8 assay; assay type: functional; conditions: HCT-116, 72 h, read-out: GI
How it was run: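 HCT-116 cells seeded at 3000/well in DMEM with 10% FBS and allowed 24 h at 37°C in CO2. They were then treated 72 h at a single 40 uM concentration, with media-only and 1% DMSO controls. Fresh serum-free medium plus CCK-8 was added for 1 h at 37°C, and absorbance read at 450 nm as % cell survival.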

HCT-116 [7] = assay: Induction of apoptosis in human HCT116 cells assessed as nuclear condensation at 10 uM after 24 hrs by Hoechst 33342 staining based microscopic analysis; assay type: functional; how it was run: as §1

Row | Compound | Activity (HCT-116 [1]) | Activity (HCT-116 [2]) | Activity (HCT-116 [3]) | Activity (HCT-116 [4]) [%] | IC50 (HCT-116 [5]) [µM] | inhibition of growth at 40 µM (HCT-116 [6]) [%] | Activity (HCT-116 [7]) [%]
1 | CCOC(=O)c1csc(-c2csc(-c3csc([C@@H](NC(=O)OC(C)(C)C)[C@@H](C)OC(C)(C)C)n3)n2)n1 | inactive | Active | Active | 30 | 26.5 | > 50 | 
2 | COC(=O)c1coc(-c2coc([C@@H](NC(=O)OC(C)(C)C)[C@@H](C)OC(C)(C)C)n2)n1 |  |  |  |  | > 100 |  | 
3 | CCOC(=O)c1csc(-c2coc(-c3coc([C@@H](NC(=O)OC(C)(C)C)[C@@H](C)OC(C)(C)C)n3)n2)n1 | inactive | Active | Active |  |  |  | 12
4 | COC(=O)c1nc(-c2csc(-c3csc(-c4coc(-c5coc([C@@H](NC(=O)OC(C)(C)C)[C@@H](C)OC(C)(C)C)n5)n4)n3)n2)oc1-c1ccccc1 |  |  |  |  | 18.2 | > 50 | 
5 | COC(=O)c1nc(-c2csc(-c3csc(-c4csc(-c5csc([C@@H](NC(=O)OC(C)(C)C)[C@@H](C)OC(C)(C)C)n5)n4)n3)n2)oc1-c1ccccc1 |  |  |  |  | 18.7 | > 50 | 
6 | CCOC(=O)c1csc(-c2csc([C@@H](NC(=O)OC(C)(C)C)[C@@H](C)OC(C)(C)C)n2)n1 |  |  |  |  | 19.4 | > 50 | 

Reference: ChEMBL document CHEMBL3217467, “A structure-activity relationship study on multi-heterocyclic molecules: two linked thiazoles are required for cytotoxic activity” (Medchemcomm, 2013)
